Assay [1] concerns D2 plus D3 receptors. The format is binding, rhesus monkey. Conditions: n = 8; for B1 apparent receptor binding density: 4 nM radioligand; for B2 apparent receptor binding density: 10 nM radioligand. An outline of the steps:
(§1)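 Brains from male rhesus monkey (5 kg, 6 years) and male Sprague-Dawley rats (~500 g, 5 months) were flash frozen, and 20 μm coronal sections were cut. Sections were incubated 30 min with 4 nM tritiated test radioligand or 10 nM [3H]raclopride, ±1 μM S(−)-eticlopride for nonspecific binding. Sections were rinsed five times in ice-cold buffer, then imaged 24 h on a gaseous beta imager and calibrated against tritium standards. Reported as mean ± S.E.M (monkey n = 8, rat n = 30).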

The target in another assay is human hD2L receptors (Homo sapiens, UniProt P14416). Conditions: hD2L in HEK cells, saturation binding, mean ± S.E.M n = 3; ref Xu et al. (2009); cited from earlier work.
Chain of human hD2L receptors (P14416 whole entry): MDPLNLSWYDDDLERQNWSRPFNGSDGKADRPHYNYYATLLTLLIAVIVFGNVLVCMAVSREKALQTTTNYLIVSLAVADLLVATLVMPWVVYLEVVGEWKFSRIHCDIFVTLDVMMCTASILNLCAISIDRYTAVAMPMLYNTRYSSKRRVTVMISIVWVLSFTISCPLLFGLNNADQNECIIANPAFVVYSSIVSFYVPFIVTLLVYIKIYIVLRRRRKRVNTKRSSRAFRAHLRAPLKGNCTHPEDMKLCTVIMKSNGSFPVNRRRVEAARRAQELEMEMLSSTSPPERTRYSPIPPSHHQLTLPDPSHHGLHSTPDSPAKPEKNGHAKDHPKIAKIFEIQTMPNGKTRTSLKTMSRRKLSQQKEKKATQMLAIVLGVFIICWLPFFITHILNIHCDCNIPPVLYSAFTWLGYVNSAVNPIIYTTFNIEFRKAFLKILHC
Assay [2] addresses T1, rat rD3 receptors (Rattus norvegicus, UniProt P19020). Conditions: cited from earlier work.
Assay [3] relates to D2 plus D3 receptors. The format is binding, Sprague-Dawley rat. Particulars: rat striatum, n = 30. In a few lines: as §1
Assay [4] concerns D3 receptors. Nature of the assay: Fractional receptor occupancy from saturation binding isotherm. Conditions: monkey striatum; for receptors labeled: derived from saturation binding isotherm. In a few lines:
(§2)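 Calculated rather than measured: the fraction of D2 or D3 receptors occupied in monkey striatum comes from B/Bmax = L/(L+Kd). L is 4 nM for the tritiated test radioligand or 10 nM for tritiated raclopride. Kd values are from saturation binding to cloned human D2L/D3 receptors expressed in HEK cells. The test radioligand Kd values were taken from earlier work.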

Assay [5] deals with D2 receptors. The assay is described as above. Particulars: monkey striatum; for receptors labeled: derived from saturation binding isotherm. An outline of the steps: as §2
Assay [6] has as its system D2 receptors. Nature of the assay: Fractional receptor occupancy from saturation binding isotherm. Conditions: rat striatum; for receptors labeled: derived from saturation binding isotherm. In a few lines: (§3)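 Computed occupancy fractions for rat striatum D2 or D3 receptors use the mass-action isotherm B/Bmax = L/(L+Kd). L is 4 nM for the tritiated test radioligand and 10 nM for tritiated raclopride. Kd values come from saturation binding to rat D2L/D3 receptors expressed in Sf9 cell membranes. The test radioligand Kd was taken from earlier work.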

The target in another assay is rat rD2L receptors (Rattus norvegicus, UniProt P61169). Conditions: rD2L in Sf9 cells, saturation binding, mean ± S.E.M n = 3; ref Xu et al. (2009); cited from earlier work.
Chain of rat rD2L receptors (P61169 whole entry): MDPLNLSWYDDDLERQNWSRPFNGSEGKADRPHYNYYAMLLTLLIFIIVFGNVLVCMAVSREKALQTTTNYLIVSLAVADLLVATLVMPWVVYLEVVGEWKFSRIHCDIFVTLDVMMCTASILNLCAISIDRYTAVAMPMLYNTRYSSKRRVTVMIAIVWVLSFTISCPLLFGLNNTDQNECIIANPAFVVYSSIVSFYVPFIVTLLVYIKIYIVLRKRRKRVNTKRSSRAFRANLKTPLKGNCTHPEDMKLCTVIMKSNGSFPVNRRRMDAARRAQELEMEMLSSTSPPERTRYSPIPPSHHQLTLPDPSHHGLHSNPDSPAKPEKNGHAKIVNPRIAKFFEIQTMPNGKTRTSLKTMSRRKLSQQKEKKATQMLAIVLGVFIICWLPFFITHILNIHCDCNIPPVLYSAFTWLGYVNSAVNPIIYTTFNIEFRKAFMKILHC
Assay [7] deals with D3 receptors (Rattus norvegicus, UniProt P19020). Nature of the assay: Scatchard analysis of autoradiography binding to rat brain sections. More on the design: species or system Sprague-Dawley rat.
Chain of D3 receptors (Rattus norvegicus, UniProt P19020) (P19020 whole entry): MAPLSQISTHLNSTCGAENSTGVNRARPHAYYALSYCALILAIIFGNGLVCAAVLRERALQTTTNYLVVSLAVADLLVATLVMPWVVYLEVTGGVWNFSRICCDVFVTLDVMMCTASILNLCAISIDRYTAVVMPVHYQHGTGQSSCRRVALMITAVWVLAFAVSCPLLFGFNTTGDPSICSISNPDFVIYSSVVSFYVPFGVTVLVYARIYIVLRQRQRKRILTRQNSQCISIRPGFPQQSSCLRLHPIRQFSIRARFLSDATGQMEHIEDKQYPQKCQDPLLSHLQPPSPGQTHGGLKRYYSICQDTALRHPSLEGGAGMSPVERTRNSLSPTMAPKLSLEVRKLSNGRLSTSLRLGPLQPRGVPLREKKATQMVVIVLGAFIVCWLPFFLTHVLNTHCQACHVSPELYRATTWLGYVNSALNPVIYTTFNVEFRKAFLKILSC
Assay [8] deals with T2, human hD3 receptors (Homo sapiens, UniProt P35462). Conditions: cited from earlier work.
T2 sequence (P35462 whole entry): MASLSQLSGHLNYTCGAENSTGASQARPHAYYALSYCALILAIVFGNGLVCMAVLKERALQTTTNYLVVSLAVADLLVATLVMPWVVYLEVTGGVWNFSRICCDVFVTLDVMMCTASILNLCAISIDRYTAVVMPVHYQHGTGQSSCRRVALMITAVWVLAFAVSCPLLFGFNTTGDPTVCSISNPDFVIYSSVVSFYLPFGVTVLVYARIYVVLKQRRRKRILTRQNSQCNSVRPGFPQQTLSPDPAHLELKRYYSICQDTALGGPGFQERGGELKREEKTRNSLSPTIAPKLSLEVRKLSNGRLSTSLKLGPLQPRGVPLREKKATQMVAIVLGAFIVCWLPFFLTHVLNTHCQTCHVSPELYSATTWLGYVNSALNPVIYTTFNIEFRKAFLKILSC
Assay [9] deals with D3 receptors. Briefly: Fractional receptor occupancy from saturation binding isotherm. Particulars: rat striatum; for receptors labeled: derived from saturation binding isotherm. In a few lines:
as §3

Assay [10] has as its target T2, human hD3 receptors. Briefly: Saturation. Particulars: hD3 in HEK cells, saturation binding, mean ± S.E.M n = 3.
In assay [11] the target is T1, rat rD3 receptors. Nature of the assay: Saturation. Conditions: rD3 in Sf9 cells, saturation binding, mean ± S.E.M n = 3.
[12] abbreviates: 4 nM, from Eq. 2 with Kd of Table I.
Setting [13] is: 10 nM, from Eq. 2 with Kd of Table I.

Several values for one entry are separate records, joined by “and”; a condition that tells them apart may be missing. Equal values may be shown once. Read-outs that look alike come from different tables or passages of the source.

T1 sequence (P19020 whole entry): as the sequence (P19020 whole entry) above

As usually defined, the Kd is the free concentration of one partner at which half of the binding sites on the other are occupied at equilibrium, for simple one-to-one binding. In the case of `COc1ccccc1N1CCN(CCCCNC(=O)c2ccc(N(C)C)cc2)CC1` [[^3H]WC-10, 4-(dimethylamino)-N-(4-(4-(2-methoxyphenyl)piperazin-1-yl)butyl)benzamide], the “B1 apparent receptor binding density” value in the assay on D2 plus D3 receptors [1] (rhesus anterior caudate) was 125 fmol/mg tissue and 125 ± 3 fmol/mg tissue; with D2 plus D3 receptors [1] (rhesus putamen), 141 fmol/mg tissue and 141 ± 4 fmol/mg tissue; in the assay with D2 plus D3 receptors [3] (4 nM radioligand), 38 fmol/mg tissue and 38 ± 2 fmol/mg tissue. Further, the dissociation constant (Kd) at human hD2L receptors was 76 ± 4 nM; at rat rD3 receptors [2] (rD3 in Sf9 cells, saturation binding, mean ± S.E.M n = 3, ref Xu et al. (2009)) it was 3.9 nM and 3.94 nM; at rat rD2L receptors, 158 ± 8.3 nM; at D3 receptors [7], 3.4 nM; at human hD3 receptors [8] (hD3 in HEK cells, saturation binding, mean ± S.E.M n = 3, ref Xu et al. (2009)), 1.2 nM and 1.16 nM. Also, the “D2L/D3 (Kd ratio)” value at rat rD3 receptors [2] (rat receptors in Sf9 cells, ref Xu et al. (2009)) is listed as 40.1; on human hD3 receptors [8] (human receptors in HEK cells, ref Xu et al. (2009)) it was 65.5. Besides, the “fold higher affinity to rat Sf9 rD3 than to rat Sf9 rD2L receptors” value on rat rD3 receptors [2] (ref Xu et al., 2009) is 40 fold. For the same compound, the “fold lower affinity to rat Sf9 rD3 than to human HEK D3 receptors” value on rat rD3 receptors [2] (ref Xu et al., 2009) is 3 fold. For the same compound, the receptors labeled in the assay on D3 receptors [4] (4 nM) was 78%; in the assay with D2 receptors [5] (4 nM), 5%; with D2 receptors [6] (4 nM), 2%; in the assay with D3 receptors [9] (4 nM), 50%. Moreover, the “b1, receptor occupancy fraction” value in the assay with D3 receptors [4] (setting [12]) is given as 0.78; in the assay with D3 receptors [9] (setting [12]), 0.5. For the same compound, the results for the “a1, receptor occupancy fraction” value in the assay with D2 receptors [5] (setting [12]) and in the assay on D2 receptors [6] (setting [12]) were 0.05 and 0.02, respectively. Besides, the “fold higher affinity to human HEK D3 than to HEK D2L receptors” value at human hD3 receptors [8] (ref Xu et al., 2009) is 66 fold.

Take `CCN1CCC[C@H]1CNC(=O)c1c(O)c(Cl)cc(Cl)c1OC` (racemic) [[^3H]raclopride, reference compound]: the “B2 apparent receptor binding density” value in the assay with D2 plus D3 receptors [1] (rhesus caudate) is 318 fmol/mg tissue and 318 ± 17 fmol/mg tissue; with D2 plus D3 receptors [1] (rhesus putamen) it was 345 fmol/mg tissue and 345 ± 23 fmol/mg tissue; in the assay on D2 plus D3 receptors [3] (10 nM radioligand), 145 fmol/mg tissue and 145 ± 4 fmol/mg tissue. For the same compound, the Kd at human hD3 receptors [10] worked out at 18 ± 1 nM; on rat rD3 receptors [11], 17.1 ± 1.7 nM. The receptors labeled with D3 receptors [4] (10 nM) stood at 36%; in the assay on D2 receptors [5] (10 nM), 86%; in the assay with D2 receptors [6] (10 nM), 60%; in the assay on D3 receptors [9] (10 nM), 37%. The entries for the “b2, receptor occupancy fraction” value in the assay with D3 receptors [4] (setting [13]) and with D3 receptors [9] (setting [13]) were 0.36 and 0.37, respectively. Further, the “a2, receptor occupancy fraction” value in the assay with D2 receptors [5] (setting [13]) was found to be 0.86; in the assay on D2 receptors [6] (setting [13]), 0.6.

Source of the values: publication PMC3583018 (Synapse (New York, N.Y.), 2010).
